# Source: ChEMBL document CHEMBL1123492, “Carboxyl-modified amino acids and peptides as protease inhibitors” (J Med Chem, 1986)
# B1: Papain (Carica papaya), P00784 (protein)
# chain: MAMIPSISKLLFVAICLFVYMGLSFGDFSIVGYSQNDLTSTERLIQLFESWMLKHNKIYKNIDEKIYRFEIFKDNLKYIDETNKKNNSYWLGLNVFADMSNDEFKEKYTGSIAGNYTTTELSYEEVLNDGDVNIPEYVDWRQKGAVTPVKNQGSCGSCWAFSAVVTIEGIIKIRTGNLNEYSEQELLDCDRRSYGCNGGYPWSALQLVAQYGIHYRNTYPYEGVQRYCRSREKGPYAAKTDGVRQVQPYNEGALLYSIANQPVSVVLEAAGKDFQLYRGGIFVGPCGNKVDHAVAAVGYGPNYILIKNSWGTGWGENGYIRIKRGTGNSYGVCGLYTSSFYPVKN
# Substrate: O=C(CNC(=O)OCc1ccccc1)Oc1ccc([N+](=O)[O-])cc1
# Test: Michaelis constant against papain
# Conditions: Carica papaya
# Outline: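 Papain activated 45 min at 25 °C in 50 mM phosphate pH 6.2 with 1 mM EDTA and 0.25 mM cysteine, made fresh daily. N-Cbz-Gly p-nitrophenyl ester hydrolysis at 25 °C read at 340 nm (Δε 6000 M⁻¹ cm⁻¹), corrected for nonenzymic hydrolysis. Compounds in acetonitrile or DMF, final <2.5% v/v. Reversible Ki by Lineweaver–Burk; irreversible Ki and k2 by Kitz–Wilson.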
protein,measurement,value
B1,Km,10.3 µM
